This assay can be described thus: inhibitors of GR-EGFP nuclear translocation, primary screen, dynein cargo transport inhibitor project, imaging, high-content, 3617.4 mouse cells (AID 1381). The note with it: stimulated with dexamethasone, 1 µM. A digest of the protocol: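 medium = tetracycline-free induction medium containing charcoal-stripped FBS | probe or stimulus = dexamethasone, 1.0 µM final | timing = 48 h induction, then 1 h compound, then 30 min agonist, 37 °C | detection = automated 10x imaging of fixed Hoechst-stained cells | read-out basis = nuclear versus cytoplasmic GR-EGFP signal, averaged per well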

The mark [1] stands for this setting: measured here: cell count per field, at 20 µM.
[2] abbreviates: measured here: cytoplasmic GR-EGFP intensity, at 20 µM, stronger effect = higher value.
[3] abbreviates: measured here: nuclear GR-EGFP intensity, at 20 µM, stronger effect = lower value.
Where [4] appears, read: measured here: cell count per field, at 50 µM.
The mark [5] stands for this setting: measured here: cytoplasmic GR-EGFP intensity, at 50 µM, stronger effect = higher value.
The mark [6] stands for this setting: measured here: nuclear GR-EGFP intensity, at 50 µM, stronger effect = lower value.

The whole screen tested about 220,000 compounds, of which about 1,000 (0.45%) were called active.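 How the source made its calls: active means plate z-score of nuclear minus cytoplasmic receptor signal below a set negative limit, without overly bright fluorescence or cell loss (cut at about -3.5 in these data, passing the limit was not always enough); inactive means the rest, inconclusive results apart.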 The list comes from a sample in which actives are over-represented; it also holds similar structures and randomly drawn compounds.

For `CCn1c(SCc2cc(=O)n3ccsc3n2)nc2ccccc21`, the z-score was -0.0624 (inactive) (at 20 µM, stronger effect = lower value); -0.534 under setting [1]; -0.319 under setting [2]; 0.783 under setting [3].

As to `CC(C)(C)OC(=O)NCCCCCC(=O)N/N=C/c1coc2ccccc2c1=O`, the z-score was -0.131 (inactive) (at 20 µM, stronger effect = lower value); -0.0505 under setting [1]; -0.202 under setting [2]; -0.314 under setting [3].

On to `Cc1cc(C)c2c3c(sc2n1)C(c1ccccc1)C(C#N)=C(N)O3` (stereo unspecified), for which the z-score reads like this: (at 50 µM, stronger effect = lower value) -4.27 (active); under setting [4], 2.33; under setting [5], 1.49; under setting [6], -2.28.

For `Cc1ccc2nc(-c3ccncc3)cc(C(=O)Nc3ccc(OC(F)F)cc3)c2c1`, the z-score (at 20 µM, stronger effect = lower value) was -0.0501 (inactive); the z-score under setting [1] is 0.497; the z-score under setting [2] was -0.311; the z-score under setting [3] was -0.123.

For `O=C(NCCc1ccccc1)Oc1ccc(Cl)cc1`, the z-score runs as follows: (at 20 µM, stronger effect = lower value) -0.396 (inactive); under setting [1], 0.0482; under setting [2], -0.223; under setting [3], -0.459.

Take `O=C1/C(=C/c2ccc3c(c2)OCO3)CCC/C1=C\c1ccc2c(c1)OCO2`: the z-score by setting is: (at 20 µM, stronger effect = lower value) 0.645 (inactive); under setting [1], -1.87; under setting [2], 1.28; under setting [3], 0.356.

Take `COc1cc2c(cc1O)C(SC)=NC(C)(C)C2`: the z-score is -4 (active) (at 50 µM, stronger effect = lower value); -1.21 under setting [4]; 2.4 under setting [5]; -1.15 under setting [6].

Regarding `Cc1nc(-c2nnc(SCC(=O)Nc3cc(C(F)(F)F)cc(C(F)(F)F)c3)n2C)cs1`, the z-score is 0.49 (inactive) (at 20 µM, stronger effect = lower value); -0.365 under setting [1]; -0.261 under setting [2]; 0.826 under setting [3].

Consider `COc1ccc(/C=N/N=C2/C(=O)Nc3ccccc32)cc1O`, for which the z-score (at 20 µM, stronger effect = lower value) was 0.0879 (inactive); the z-score under setting [1] is -1.02; the z-score under setting [2] is 0.671; the z-score under setting [3] is 0.854.

Take `Cc1ccc(Cl)cc1N1CCN(C(=O)c2cccc3c(=O)c(C)c(-c4ccccc4)oc23)CC1`: the z-score by setting is: (at 20 µM, stronger effect = lower value) -0.56 (inactive); under setting [1], 0.953; under setting [2], -0.179; under setting [3], -0.287.

As for `CC1=C/C(=N\OS(=O)(=O)c2ccccc2)C=CC1=O`, the z-score was -4.5 (active) (at 50 µM, stronger effect = lower value); -1.11 under setting [4]; 1.28 under setting [5]; -2.71 under setting [6].

As to `O=C(Nc1ccc(N2CCOCC2)cc1)c1ccc2c(c1)OCO2`, the z-score by setting is: (at 20 µM, stronger effect = lower value) 1.56 (inactive); under setting [1], -0.797; under setting [2], -0.257; under setting [3], 0.727.

Take `O=C(NCCCN1CCCCC1)c1ccc2c(c1)NC(=O)C(N1CCOCC1)S2` (stereo unspecified): the z-score runs as follows: (at 20 µM, stronger effect = lower value) 0.104 (inactive); under setting [1], -0.224; under setting [2], -0.224; under setting [3], -0.851.

As to `CC1C/C(=N/NC(=O)c2cccs2)CC(C)(C)C1` (stereo unspecified), the z-score by setting is: (at 20 µM, stronger effect = lower value) -1.02 (inactive); under setting [1], 0.142; under setting [2], -0.107; under setting [3], -0.387.

As for `COc1ccc(CCNC(=O)c2ccc(CS(=O)(=O)c3ccc(Br)cc3)o2)cc1OC`, the z-score (at 20 µM, stronger effect = lower value) was 0.736 (inactive); the z-score under setting [1] is 0.162; the z-score under setting [2] is -0.215; the z-score under setting [3] is 0.28.

Consider `Cc1ccc(NC(=O)c2cc(-c3ccc(C)o3)nc3ccccc23)nc1`, for which the z-score by setting is: (at 50 µM, stronger effect = lower value) -3.31 (inactive); under setting [4], -0.441; under setting [5], 0.617; under setting [6], -1.89.

Turning to `Cc1c(Cl)cccc1NC(=O)CC1SC(=NCC2CCCO2)NC1=O` (stereo unspecified), the z-score was -0.0448 (inactive) (at 20 µM, stronger effect = lower value); -0.163 under setting [1]; -0.258 under setting [2]; 0.413 under setting [3].

Regarding `Cc1cccc(NC(=S)N2CCC(c3nc4ccccc4s3)CC2)c1`, the z-score is, setting by setting: (at 20 µM, stronger effect = lower value) -0.203 (inactive); under setting [1], 0.43; under setting [2], -0.197; under setting [3], -0.339.

As to `COc1cc(CO)c(C2(CO)CCCC2)cc1OC`, the z-score is, setting by setting: (at 20 µM, stronger effect = lower value) 0.000321 (inactive); under setting [1], -0.54; under setting [2], -0.145; under setting [3], 0.499.
